Entries after “also recorded” stand apart in the source; their conditions may differ. Where two headings read alike, the source gives them in different places. Ends that are not written are not given here.
Assays:
PAC1-R [1] = conditions: cited from earlier work
RGC-5 cells [2] = assay: TUNEL assay, MPP-treated RGC-5 cells; assay type: cell-based, mouse; conditions: 8 mM MPP; for TUNEL signal (MPP-induced apoptosis): pre-treatment with 10 μM peptide
RGC-5 cells [3] = assay: MTT cell viability assay, MPP-treated RGC-5 PD cell model; assay type: cell-based, mouse; conditions: for protection against decrease of cell viability induced by MPP: 0.1–100 μM, 2 h before 8 mM MPP
Procedure, shortened: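 RGC-5 cells were seeded at 4×10⁴ per well and pretreated with test compound (0.1–100 μM) for 2 h before 8 mM MPP. After 24 h, MTT (0.5 mg/mL) was added for 4 h and formazan was dissolved in isopropanol. Readout was OD₅₇₀, expressed as % of cells without MPP. At least four parallel replicates, repeated three times.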

PAC1-R [4] = conditions: cited from earlier work; remark: listed apart in the source
PAC1-R promoter = PAC1-R promoter activity assay; assay type: cell-based, mouse; conditions: RGC-5
PAC1-R in RGC-5 cells = assay type: cell-based, mouse; conditions: 15 min; for PAC1-R level in RGC-5 cells (immunofluorescence) / nuclear translocation of PAC1-R in RGC-5 cells: 1 μM
PACAP promoter = PACAP promoter activity assay; assay type: cell-based, mouse; conditions: RGC-5; for positive effect on PACAP’s promoter activity: over 10 μM
PACAP = PACAP level determined by ELISA in RGC-5 cells; assay type: cell-based, mouse; conditions: for positive effect on PACAP expression level: over 10 μM
PAC1-R [5] = assay: Western blot of PAC1-R in RGC-5 cells; assay type: cell-based, mouse; conditions: for PAC1-R expression by Western blot: 0.1 μM to 100 μM
Procedure, shortened: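 RGC-5 cells (F12, 10% FBS) were treated for 30 min with test compound (0.01–100 μM), with or without 50 μM 2-bromopalmitate; controls received serum-free medium. Blots were run by SDS-PAGE/PVDF, probed with rabbit anti-PAC1-R (C-terminal aa 506–525) and anti-β-actin, and detected with HRP-ECL.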

[6] = tested on: PAC1-R promoter sequence (−2019 bp to −1739 bp); assay: ChIP-PCR, PAC1-R promoter sequence, RGC-5 cells; assay type: cell-based, mouse; conditions: RGC-5, 1 μM, 15 min; antibody to PAC1-R C-terminus; 280 bp product
PAC1R-eGFP = assay: Confocal microscopy of nuclear translocation of PAC1R-eGFP in PAC1R-CHO cells; assay type: cell-based, mouse; conditions: 1 μM, 15 min, vs control cells
Procedure, shortened: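 CHO-K1 cells (DMEM, 10% FBS, 37°C, 5% CO₂) stably transfected with C-terminally eGFP-tagged wild-type or Cys25Ala PAC1-R, selected with G418 (0.8–1 mg/mL) and cloned by limiting dilution; at least three matched clones were used. Cells were exposed to 1 μM test compound for 15 min, then imaged by confocal microscopy (ex 488/em 545 nm). Translocation was taken as nuclear/whole-cell fluorescence, with ≥3 replicates repeated three times.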

PAC1-EC1 = PAC1-EC1 pre-saturated with PACAP(28–38); previous study; ref [19]; cited from earlier work
[7] = tested on: M-PAC1R(Cys25/Ala25)-eGFP; assay: Confocal microscopy of nuclear translocation of M-PAC1R; assay type: cell-based, mouse; conditions: 1 μM, 15 min
Procedure, shortened: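 CHO-K1 cells stably expressing C-terminally eGFP-tagged PAC1-R Cys25/Ala25 mutant, from lipofection, G418 (0.8–1 mg/mL) selection and limiting-dilution cloning; at least three clones with similar receptor levels run in parallel. Cells grown in 10% FBS medium at 37°C, 5% CO₂. Exposed to 1 μM test compound or none for 15 min; eGFP imaged by confocal microscopy (ex 488 nm, em 545 nm). ≥3 replicates, repeated three times.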

[8] = ref [20], [21]; cited from earlier work
PAC1-R [9] = conditions: cited from earlier work; remark: listed apart in the source
[10] = tested on: PACAP promoter sequence (−858 bp to −536 bp); assay: ChIP-PCR, PACAP promoter sequence, RGC-5 cells; assay type: cell-based, mouse; conditions: RGC-5, 1 μM, 15 min; antibody to PAC1-R C-terminus; 320 bp product
[11] = ref [10]; cited from earlier work
[12] = biological target: T1, recombinant PAC1-EC1 protein; assay: ITC
T1 chain: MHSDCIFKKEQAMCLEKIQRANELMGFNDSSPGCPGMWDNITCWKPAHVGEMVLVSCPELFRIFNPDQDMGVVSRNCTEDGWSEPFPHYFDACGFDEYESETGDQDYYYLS

[13] = RGC-5, 50 μM 2-bromopalmitate with 1 μM peptide

Molecule: PACAP(6-38): PAC1-R antagonist (FTDSYSRYRKQMAVKKYLAAVLGKRYKQRVKNK; ends and bridges not checked; UniProt P18509 137-169, looked up, fragment)
- antagonism of PAC1-R (PAC1-R [1]; ref [15]): full antagonist

Molecule: C[n+]1ccc(-c2ccccc2)cc1 [MPP, 1-methyl-4-phenylpyridinium, reference compound]
- number of TUNEL-positive cells (RGC-5 cells [2]; 24 h): increased the number of TUNEL-positive cells
- apoptosis in RGC-5 cells (RGC-5 cells [3]; 8 mM MPP, MTT assay): significant apoptosis
- cells remaining viable after MPP (RGC-5 cells [3]; RGC-5, 8 mM MPP, 24 h, MTT, % of cells without MPP): about 31%

Molecule: PACAP38: form of PACAP, ligand of PAC1-R (HSDGIFTDSYSRYRKQMAVKKYLAAVLGKRYKQRVKNK; ends and bridges not checked; UniProt P18509 132-169, looked up)
- PAC1-R’s own expression (PAC1-R [4]; ref [22], [23]): up-regulate PAC1-R’s own expression
- nuclear translocation of PAC1-R (PAC1-R [4]; ref [22], [23]): induce the nuclear translocation of PAC1-R
- activation of PAC1-R (PAC1-R [1]; compared with PACAP27, ref [2]): significantly more complete and effective activity than PACAP27

Molecule: CCCCCCCCCCCCCCC(Br)C(=O)O (stereo not drawn) [2-bromopalmitate, reference compound]
- inhibition of oxidative stress-induced nuclear translocation and increase of PAC1-R expression (PAC1-R [4]; ref [23]): can inhibit
- inhibition of anti-apoptotic activities of PACAP(28-38) and TAT (RGC-5 cells [2]; 50 μM 2-bromopalmitate, TUNEL): significantly inhibited
- inhibition of PACAP(28-38)- or TAT-induced PAC1-R promoter activity (PAC1-R promoter; 50 μM 2-bromopalmitate, 15 min): significantly inhibited
- inhibition of nuclear translocation of PAC1-R induced by PACAP(28-38) or TAT (PAC1-R in RGC-5 cells; [13]): effectively inhibited
- inhibition of up-regulation of PAC1-R induced by PACAP(28-38) or TAT (PAC1-R in RGC-5 cells; [13]): effectively inhibited
- inhibition of PACAP(28-38)- or TAT-induced PACAP promoter activity (PACAP promoter; 50 μM 2-bromopalmitate, 15 min): significantly inhibited
- inhibition of PACAP(28-38)- or TAT-induced PACAP expression (PACAP; 50 μM 2-bromopalmitate, 30 min, ELISA): inhibited
- truncated forms of PAC1-R with molecular weight smaller than 35 kDa (PAC1-R [5]; 50 μM 2-bromopalmitate with PACAP(28-38) or TAT, Western blot): decrease
- inhibition of PACAP(28-38)- or TAT-induced PAC1-R expression (PAC1-R [5]; 50 μM 2-bromopalmitate, 30 min, Western blot): inhibited

Molecule: GRKKRRQRRRP [TAT]
- ChIP-PCR band for PAC1-R promoter sequence [6]: positive band
- nuclear translocation of PAC1R-eGFP (PAC1R-eGFP): significantly detected
- TUNEL signal (MPP-induced apoptosis) (RGC-5 cells [2]; 24 h): significantly reduced
- promoter activity of PAC1-R (PAC1-R promoter; 0.1 μM–1 μM, 15 min): significantly enhanced
- binding signal from titration of TAT (PAC1-EC1): no binding signal is detected
- PAC1-R level in RGC-5 cells (immunofluorescence) (PAC1-R in RGC-5 cells): increase the PAC1-R level
- nuclear translocation of PAC1-R in RGC-5 cells (PAC1-R in RGC-5 cells): induce significant nuclear translocation of PAC1-R
- nuclear translocation of M-PAC1-R (Cys25/Ala25) [7]: significantly weaker than that of the wild-type PAC1-R; also recorded: can not induce significant trafficking or aggregation
- promoter activity of PACAP (PACAP promoter; 0.01 μM–10 μM, 15 min): significantly enhanced
- promoter activity of PACAP (PACAP promoter; 0.1 μM–10 μM, 15 min): increased
- positive effect on PACAP’s promoter activity (PACAP promoter): decreased
- expression level of PACAP (ELISA) (PACAP; 0.1 μM–10 μM, 30 min): significantly increase; also recorded: increased
- positive effect on PACAP expression level (PACAP): decreased
- cytoprotective activities [8]: significant cytoprotective activities
- binding to allosteric regulatory site (PAC1-R [9]; ref [19]): binds to the same allosteric regulatory site mainly through charge interaction
- protection against decrease of cell viability induced by MPP (RGC-5 cells [3]; RGC-5, 24 h, MTT): significantly blocked
- ChIP-PCR band for PACAP promoter sequence [10]: positive band
- PAC1-R expression by Western blot (PAC1-R [5]; 30 min): increased positively with the concentrations
- PAC1-R truncated form (about 35 kDa) (PAC1-R [5]; Western blot, 30 min): induced

Molecule: GKRYKQRVKNK [PACAP(28-38)]
- ChIP-PCR band for PAC1-R promoter sequence [6]: positive band
- nuclear translocation of PAC1R-eGFP (PAC1R-eGFP): significantly detected
- TUNEL signal (MPP-induced apoptosis) (RGC-5 cells [2]; 24 h): significantly reduced
- promoter activity of PAC1-R (PAC1-R promoter; 0.1 μM–1 μM, 15 min): significantly enhanced
- promoter activity of PAC1-R (PAC1-R promoter; 0.1–100 μM, 15 min (legend of Figure 3B), *P<0.01 vs 0 μM): significantly enhanced
- PAC1-R level in RGC-5 cells (immunofluorescence) (PAC1-R in RGC-5 cells): increase the PAC1-R level
- nuclear translocation of PAC1-R in RGC-5 cells (PAC1-R in RGC-5 cells): induce significant nuclear translocation of PAC1-R
- nuclear translocation of M-PAC1-R (Cys25/Ala25) [7]: significantly weaker than that of the wild-type PAC1-R; also recorded: can not induce significant trafficking or aggregation
- promoter activity of PACAP (PACAP promoter; 0.1 μM–10 μM, 15 min): significantly enhanced; also recorded: increased
- positive effect on PACAP’s promoter activity (PACAP promoter): decreased
- expression level of PACAP (ELISA) (PACAP; 0.01 μM–10 μM, 30 min): significantly increase
- expression level of PACAP (ELISA) (PACAP; 0.1 μM–10 μM, 30 min): increased
- positive effect on PACAP expression level (PACAP): decreased
- cytoprotective activities [8]: significant cytoprotective activities
- binding to allosteric regulatory site (PAC1-R [9]; ref [16], [17]): binds to the allosteric regulatory site through both conformational and charge interaction
- protection against decrease of cell viability induced by MPP (RGC-5 cells [3]; RGC-5, 24 h, MTT): significantly blocked
- ChIP-PCR band for PACAP promoter sequence [10]: positive band
- PAC1-R expression by Western blot (PAC1-R [5]; 30 min): increased positively with the concentrations
- PAC1-R truncated form (about 35 kDa) (PAC1-R [5]; Western blot, 30 min): induced

Molecule: pituitary adenylate cyclase-activating polypeptide (HSDGIFTDSYSRYRKQMAVKKYLAAVLGKRYKQRVKNK; ends and bridges not checked; UniProt P18509 132-169, looked up) [PACAP]
- therapeutic effect mediated by PAC1-R [11]: significant therapeutic effect

Molecule: GRKKRRQRRRP [TAT]
- Ka [12]: 503000 M⁻¹

Molecule: GKRYKQRVKNK (ends and bridges not checked) [PACAP(28-38)]
- Ka [12]: 635000 M⁻¹

From publication PMC9828401 (Acta Biochimica et Biophysica Sinica, 2022)
